Laboratory results: ChEMBL document CHEMBL4513216, “Probing the Open Global Health Chemical Diversity Library for Multistage-Active Starting Points for Next-Generation Antimalarials” (ACS Infect Dis, 2020)

Test: Toxicity liver stage against HepG2, at 10uM
Format: cell-based
Design: test concentration 10 uM, cell line HepG2-A16-CD81EGFP
Settings: human, HepG2-A16-CD81EGFP cells; read-out: INHIBITION
Outline: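 Uninfected HepG2-A16-CD81EGFP cells, 3 × 10^3 per well, 1536-well, plated on prespotted compound at 10 μM final, parasite-free screening media added to match infected plates; puromycin 10 μM positive, DMSO 0.5% negative; run in parallel with 48 h PbLuc assay at 37 °C, 5% CO2; viability by CellTiter-Glo luminescence, normalized to controls.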

Row | Structure (SMILES) | cytotoxicity at 10 µM [%]
1 | CC(C)(C)c1cn(C[C@H]2CC3CCN2C[C@@H]3C(=O)NC2CC2)nn1 (stereo partly specified) | 9.46
2 | OC[C@@H]1[C@@H](c2ccccc2)CN2CCN(c3ccccn3)C[C@H]12 | -0.53
3 | O=C1CSC(C(F)(F)F)c2c(O)nn(C3CCCCC3)c2N1 (stereo unspecified) | -45.7
4 | COc1ccc(F)cc1S(=O)(=O)N1CCC(Oc2ccc(Cl)cn2)CC1 | 8.05
5 | Cc1ccc(CNC(=O)C2c3c(ncn3C(C)C)CCN2S(C)(=O)=O)o1 (stereo unspecified) | -13.7
6 | O=C(NC1CC1)c1nc2c(o1)CN(c1ncccn1)C2 | 0.718
7 | CCOCc1cncc2c1CCN(S(=O)(=O)c1ccccc1)C2 | 14.6
8 | CN1Cc2c(C(=O)N3CCOCC3)ncn2-c2ccccc2S1(=O)=O | -1.58
9 | O=c1[nH]c2c(c(=O)n1C1CCCCC1)CCC2NCCc1ccccc1 (stereo unspecified) | -6.91
10 | Cc1cc(C(=O)NCC(C)C)nn1C | -0.971
11 | CCN1CCCC(O)(CNCc2ccncc2)C1 (stereo unspecified) | -2.93
12 | CCOC(=O)c1cc(C(C)(O)CCC=C(C)C)on1 (stereo unspecified) | 2.3
13 | O=C(NC1CCS(=O)(=O)C1)c1cc(Sc2ncccn2)ccn1 (stereo unspecified) | 12
14 | Cc1ccccc1S(=O)(=O)N(C)[C@@H]1CC[C@@H](n2ccnc2C)[C@@H]1O | -1.07
15 | Cc1csc(Nc2cc(C3CN(C(C)C)C3)nc(C)n2)n1 | -7.56
16 | O=C(NC1CCCN(c2ccccn2)C1)C1(c2ccccc2F)CC1 (stereo unspecified) | 7.79
17 | CS(=O)(=O)N1CCCC(Cc2cnc(Br)cn2)CC1 (stereo unspecified) | -2.46
18 | COCC(=O)N1CCOC(c2cccc(-c3cncnc3)n2)C1 (stereo unspecified) | 0.109
19 | Cc1ccccc1-c1cncc(C2CCN(CCO)CC2)n1 | -1.61
20 | CC(=O)N1CCCCC1c1nc2c(c(NC3CCCC3)n1)CN(C)CC2 (stereo unspecified) | -13
21 | CN(CCC(=O)N1CCCC(Cc2cccnc2)C1)Cc1cccnc1 (stereo unspecified) | -9.41
22 | CC(=O)N1CCCCC1c1nc(N)ncc1-c1ccccc1 (stereo unspecified) | -0.233
23 | Cn1cc(C2CCCN2C(=O)c2cnc(-c3cccs3)s2)cn1 (stereo unspecified) | 4.99

Row | Structure (SMILES) | cytotoxicity at 10 µM [%]
24 | COc1cc(CNC(C)c2nnc3n2CCC3)cc(OC)c1 (stereo unspecified) | -41.7
25 | CCOCCCNC(=O)c1cccn1Cc1cccnc1 | -43.8
26 | Cc1cc(CN(CCO)Cc2cc(Br)ccc2F)no1 | 3.46
27 | Clc1cc(Cl)cc(CN2CCC(NCc3cc[nH]n3)CC2)c1 | 11.1
28 | COCCCOc1ccc(C(=O)N(C)Cc2cccc(O)c2)cn1 | -9.63
29 | CCC(C)c1csc(NC(=O)c2sc(-c3nnc[nH]3)nc2C)n1 (stereo unspecified) | -35.5
30 | Cc1noc(CCCC(=O)N2CSCC2C(=O)NCC2CC2)n1 (stereo unspecified) | -44.9
31 | FC(F)(F)c1cc(C2CCCN(Cc3ccncc3)C2)n[nH]1 (stereo unspecified) | -52.8
32 | CC(C)N(C)S(=O)(=O)N(Cc1cccs1)CC1CCCO1 (stereo unspecified) | -53.7
33 | Cc1cc(C(=O)NC(C)CC(=O)c2ccco2)[nH]n1 (stereo unspecified) | -8.17
34 | COc1ccc(CNC(Cn2cncn2)c2ccccc2)cc1C (stereo unspecified) | -4.33
35 | CC(=O)Nc1ccc(CNCc2ccc(CS(C)(=O)=O)cc2)cc1 | 4.67
36 | Cc1nnc(NC(=O)NC2CCCc3c2cnn3CCO)s1 (stereo unspecified) | 6.66
37 | O=C(CCNS(=O)(=O)c1ccccc1F)NCc1ccoc1 | -16.5
38 | Cc1ncc2c(n1)CN(Cc1nc(C)c(C)o1)CC2 | -4.32
39 | O=C(CCc1ccncc1)N1CCCC(N2CCNC2=O)C1 (stereo unspecified) | 2.71
40 | O=C(c1ccc(-n2ccnc2)nn1)N1CCCCC1Cn1cccn1 (stereo unspecified) | -4.49
41 | CC(C)Cn1cnnc1C1CCCN1C(=O)c1ccc(F)cc1F (stereo unspecified) | -2.01
42 | NS(=O)(=O)CC1CCCN1CCOc1ccccc1F (stereo unspecified) | 3.98
43 | CCS(=O)(=O)NC(CCSC)C(=O)Nc1ccc(F)cc1 (stereo unspecified) | -6.6
44 | CCc1ccc(NC(=O)c2ncc(C(N)=O)cc2Cl)cc1F | -9.86
45 | CCOCCN1CCN(CC(O)c2ccc(F)cc2)CC1 (stereo unspecified) | -8.92
46 | CCc1nc(CN2CCCC2C(=O)NC2CC2)cs1 (stereo unspecified) | -4.63

Row | Structure (SMILES) | cytotoxicity at 10 µM [%]
47 | N#Cc1ccc(CN(CCF)Cc2cccc(F)c2)cc1 | -4.11
48 | COc1ccc(CN(C)CC(=O)c2ccc3[nH]c(=O)[nH]c3c2)cc1F | 8.51
49 | CCn1c(CN(C)Cc2cnc(C)s2)nc2c(F)cccc21 | -42
50 | COc1ccccc1C(C)NC(=O)NCCC(=O)NC1CCCCC1 (stereo unspecified) | 0.0119
51 | N#Cc1cc(F)c(NCCc2ccc(S(N)(=O)=O)cc2)c(F)c1 | -53.9
52 | COc1cccc(CNC(CN2CCN(C)CC2)c2ccccc2)c1 (stereo unspecified) | 12.5
53 | Cc1ccc(CC(=O)N2CCOC(c3nc(C)n[nH]3)C2)cn1 (stereo unspecified) | -3.28
54 | O=C(c1cscn1)N1CCc2ncc(Cn3cncn3)n2CC1 | -68.9
55 | O=C(c1ccnnc1)N1CCc2ncnc(C3CCOC3)c2CC1 (stereo unspecified) | -77.5
56 | Cc1cccc(COC[C@]23COC[C@H]2CN(c2ncccn2)C3)n1 | -76.2
57 | CC(=O)N1CCn2cc(CNC(=O)c3cccn3C)nc2C1 | 1.88
58 | CN(Cc1ccccn1)C1COC2(CCN(Cc3cccnc3)CC2)C1 (stereo unspecified) | -1.42
59 | Cc1ccc(CN2CCCn3c(nc(Cn4cncn4)cc3=O)C2)s1 | -1.6
60 | CN(C)CC(=O)Nc1ccc(C(=O)N(C)CCc2cn[nH]c2)cc1 | 2.2
61 | CC(=O)c1cccc(-c2nc3c([nH]2)CCNC3)c1F | -50.5
62 | Cc1ccc(OCC(=O)N2CCOCC(O)(CN3CCCC3)C2)cc1C (stereo unspecified) | -4.05
63 | CCn1ccnc1CN(C)Cc1nc(Cc2cccc(F)c2)no1 | -4.44
64 | Cc1ncc(C(=O)N2CC[C@@]3(O)CCN(C(=O)N(C)C)C[C@H]3C2)cn1 | -46.3
65 | COCC(=O)NCC1CCCN(Cc2cc3ccccc3[nH]2)C1 (stereo unspecified) | 7.32
66 | Cc1cc(C)nc(CCNc2nccc(CCC(F)(F)F)n2)n1 | -114
67 | Cc1ccc(CN2CCOCS2(=O)=O)cc1F | 9.52
68 | CC(C)N1CCN(C(=O)c2csc3nc(-c4ccc(Cl)cc4)cn23)CC1 | 1.98
69 | Cc1ccc(-c2ccnc(NCC(O)c3ccc(O)cc3)n2)c(C)n1 (stereo unspecified) | 0.781

Row | Structure (SMILES) | cytotoxicity at 10 µM [%]
70 | CC(C)(C)CN1CCC(c2nnc(Cn3ccnc3)n2C2CC2)CC1 | -5.02
71 | Cc1cnc2c(C(=O)N3CCCC(OCc4ccccn4)C3)cnn2c1 (stereo unspecified) | -5.2
72 | CC(Cn1ccnc1)NC1CCN(Cc2cccc(O)c2)CC1 (stereo unspecified) | -4.21
73 | CC(C)n1cnnc1CN(C)C(=O)c1cnn2ccccc12 | 1.31
74 | CC(=O)NCC1CCN(CC2CCOc3ccccc3C2)CC1 (stereo unspecified) | 10.3
75 | CCC[C@@H]1CN(S(=O)(=O)c2ccc(C)c(F)c2)C[C@H]1N(C)C | 26.7
76 | Cc1cc(C)n(-c2cc(N3CCN(C(=O)C(C)(C)C)CC3)nc(C)n2)n1 | 37.1
77 | CCN(CC)C(=O)c1c(Cl)cnn1CC | -12.3
78 | CS(=O)(=O)N1CCC(C(=O)NC(Cc2ccsc2)c2nccs2)CC1 (stereo unspecified) | 4.04
79 | Cc1ccccc1-c1cncc(C2CCN(C)CC2)n1 | -6.13
80 | O=C(CN1CCC(c2ccccc2)C1)NCC(F)(F)F (stereo unspecified) | -5.28
81 | Cc1cc(C)c(CNC(=O)NCc2ccncc2)c(=O)[nH]1 | -5.59
82 | CCc1ccc(C(=O)N2CCN(CC(O)c3ccccc3)CC2)o1 (stereo unspecified) | -2.54
83 | OC(COCc1ccccc1)CN1CCC(c2ccn[nH]2)CC1 (stereo unspecified) | -13.6
84 | OC(COc1ccc(F)cc1)CN1CCC(c2ccn[nH]2)CC1 (stereo unspecified) | 0.923
85 | CCn1ncc2c1CCCC2NCc1cc(OC)cc(OC)c1 (stereo unspecified) | 3.24
86 | Cc1cc(C(=O)NS(C)(=O)=O)c(C)n1-c1ccccc1 | -8.81
87 | COc1cccc(CNC(=O)CN2CCCC(Cn3cncn3)C2)c1 (stereo unspecified) | -18.2
88 | Cc1ccc(NC2CCN(C(=O)c3ccc(Cl)cc3F)CC2)nn1 | -17.7
89 | Cc1oc(C(=O)O)cc1S(=O)(=O)Nc1cc(Cl)ccc1F | -12
90 | CCc1nc(CN2CCCN(C(=O)c3cnc[nH]3)CC2)cs1 | -9.39
91 | Cc1cc(C)n(CC2CCCN2C(=O)c2cccc3[nH]ncc23)n1 (stereo unspecified) | -5.55
92 | CN(C(=O)NCCCN1CCCC1)C1CCN(c2ccccc2)C1=O (stereo unspecified) | 0.864

Row | Structure (SMILES) | cytotoxicity at 10 µM [%]
93 | CCc1cc(C(=O)N2CCC(Nc3ccc(C)nn3)CC2)sc1C | -1.03
94 | CC1(C)CN(C(=O)NCCc2ccn(-c3ccccc3)n2)CCO1 | 2.21
95 | CC(C)NC(=O)C1CN(Cc2ccsc2)Cc2ccnn2C1 (stereo unspecified) | -5.03
96 | NC(=O)N1CC[C@H](O)[C@@H]1Cc1cccnc1 | 1.72
97 | O=C(O)c1cc2c(nc1-c1cncnc1)CCN(C1CCOC1)CC2 (stereo unspecified) | -1.61
98 | c1ccc(CN2C[C@@H]3OCCN(c4ncccn4)[C@@H]3C2)nc1 | 3.86
99 | CN(C)Cc1cc(C2CCCCN2S(=O)(=O)c2cccc(Cl)c2)nn1C (stereo unspecified) | -8.63
100 | c1cnc(N2CCO[C@H]3CN(Cc4c[nH]cn4)C[C@H]32)cn1 | 9.49
101 | CCN(CC)Cc1cn2c(n1)CN(C(=O)c1cc(C)on1)CC2 | 6.17
102 | O=C(C1CN(c2ncc(F)cn2)CC12CCOCC2)N1CC=CC1 (stereo unspecified) | 9.49
103 | Cn1ccnc1CN1C[C@H](N2CCOCC2)[C@@H]2OCCC[C@@H]21 | 7.19
104 | O=C(c1cc[nH]n1)N1CCC(F)(F)C2(CCN(c3ccccn3)C2)C1 (stereo unspecified) | 2.38
105 | CN(Cc1ccco1)[C@@H]1CN(CC2CCOCC2)C[C@@H]2CCCO[C@@H]21 | -71.1
106 | O=C1CO[C@@H]2CN(Cc3cccs3)C[C@H]2N1Cc1cccnc1 | -77.6
107 | Cn1ccnc1CN1CCCC2(CCN(CC3CCCO3)CC2)C1 (stereo unspecified) | -76.7
108 | CCS(=O)(=O)N1CCN(Cc2cccnc2)c2nc(C)ccc2C1 | -70.3
109 | COCCCNC(=O)c1cc(-c2cnc(N3CCOCC3)nc2)cn1C | -69.8
110 | CN(Cc1cccs1)C1CCC[C@@H]2CN(C(=O)c3cnccn3)C[C@H]12 (stereo partly specified) | 16.7
111 | O=C(Cc1cnccn1)N1C[C@@H]2CC[C@H]1CN(Cc1cscn1)C2 | 1.88
